ChEMBL document CHEMBL1142944, “Synthesis and biological evaluation of selective aromatase expression regulators in breast cancer cells” (J Med Chem, 2007)
Active and inactive are the calls of the source. The rule behind the calls is not given here.

Key:
[1] = system: SK-BR-3; test: Induction of apoptosis in SK-BR-3 cells at 5 uM; type: functional, cell-based; conditions: Homo sapiens
How it was run: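 Cells plated at 0.5 × 10⁴ to 1 × 10⁴ per well in custom medium and left to adhere overnight. Treated 24 h at 5 µM in defined medium, triplicate. After fixation, DNA in apoptotic cells denatured by formamide plus heat. Single-stranded DNA detected by monoclonal antibody ELISA with ABTS, absorbance at 405 nm.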

[2] = system: SK-BR-3; test: Decrease in CYP19 gene expression in SK-BR-3 cells at 5 uM; type: functional, cell-based; conditions: Homo sapiens
How it was run: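 SK-BR-3 cells grown to subconfluency, switched to defined DMEM/F12 medium (human albumin, transferrin, insulin), then exposed 24 h at 5 µM. Total RNA by TRIzol, DNase I-treated, reverse-transcribed with random hexamers (Superscript II, 42 °C 50 min). Taqman real-time PCR with 600 nM CYP19 primers, 50 cycles. CYP19 normalized to 18S rRNA, n = 9, unpaired t test vs control.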

Row | SMILES | Activity [1] | Activity [2]
1 | CN(c1ccc([N+](=O)[O-])cc1OCc1ccc2ccccc2c1)S(C)(=O)=O | inactive | Active
2 | CN(c1ccc([N+](=O)[O-])cc1OCc1ccc(F)cc1)S(C)(=O)=O | inactive | Active
3 | CN(c1ccc([N+](=O)[O-])cc1OCc1ccccc1-c1ccccc1)S(C)(=O)=O | inactive | Active
4 | Cc1ccc(COc2cc([N+](=O)[O-])ccc2N(C)S(C)(=O)=O)cc1 | inactive | –
5 | CN(c1ccc([N+](=O)[O-])cc1OCc1ccccc1)S(C)(=O)=O | inactive | Active
6 | CS(=O)(=O)Nc1ccc([N+](=O)[O-])cc1OCCc1ccccc1 | – | inactive
7 | CN(c1ccc([N+](=O)[O-])cc1OCc1ccc([N+](=O)[O-])cc1)S(C)(=O)=O | inactive | Active
